Measurements: ChEMBL document CHEMBL4665639, “N-Benzylanilines as Fatty Acid Synthesis Inhibitors against Biofilm-related Methicillin-resistant Staphylococcus aureus” (ACS Med Chem Lett, 2019)
Calls of active or inactive are those of the source. The calls are words filed in the database; no cut-off is given here.

What was measured:
Bacillus cereus = experiment: Antibacterial activity against Bacillus cereus assessed as bacterial growth inhibition after 24 hrs by CLSI protocol based broth microdilution assay; type: functional
Enterococcus faecium = experiment: Antibacterial activity against Enterococcus faecium assessed as bacterial growth inhibition after 24 hrs by CLSI protocol based broth microdilution assay; type: functional
Staphylococcus aureus [1] = experiment: Antibacterial activity against Staphylococcus aureus assessed as bacterial growth inhibition after 24 hrs by CLSI protocol based broth microdilution assay; type: functional
Escherichia coli = experiment: Antibacterial activity against Escherichia coli assessed as bacterial growth inhibition after 24 hrs by CLSI protocol based broth microdilution assay; type: functional
Pseudomonas aeruginosa = experiment: Antibacterial activity against Pseudomonas aeruginosa assessed as bacterial growth inhibition after 24 hrs by CLSI protocol based broth microdilution assay; type: functional
Candida tropicalis = experiment: Antifungal activity against Candida tropicalis assessed as fungal growth inhibition after 24 hrs by CLSI protocol based broth microdilution assay; type: functional
Candida albicans = experiment: Antifungal activity against Candida albicans assessed as fungal growth inhibition after 24 hrs by CLSI protocol based broth microdilution assay; type: functional
Staphylococcus aureus [2] = experiment: Antibacterial activity against methicillin-resistant Staphylococcus aureus clinical isolate 1 assessed as bacterial growth inhibition after 24 hrs by CLSI protocol based broth microdilution assay; type: functional
Procedure, shortened: (§1)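 Broth dilution MIC against 19 multidrug-resistant clinical S. aureus isolates, each taken from a different specimen type.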

Staphylococcus aureus [3] = experiment: Antibacterial activity against methicillin-resistant Staphylococcus aureus clinical isolate 2 assessed as bacterial growth inhibition after 24 hrs by CLSI protocol based broth microdilution assay; type: functional; procedure, shortened: as §1
Staphylococcus aureus [4] = experiment: Antibacterial activity against methicillin-resistant Staphylococcus aureus clinical isolate 3 assessed as bacterial growth inhibition after 24 hrs by CLSI protocol based broth microdilution assay; type: functional; procedure, shortened: as §1
Staphylococcus aureus [5] = experiment: Antibacterial activity against methicillin-resistant Staphylococcus aureus clinical isolate 4 assessed as bacterial growth inhibition after 24 hrs by CLSI protocol based broth microdilution assay; type: functional; procedure, shortened: as §1
Staphylococcus aureus [6] = experiment: Antibacterial activity against methicillin-resistant Staphylococcus aureus clinical isolate 5 assessed as bacterial growth inhibition after 24 hrs by CLSI protocol based broth microdilution assay; type: functional; procedure, shortened: as §1
Staphylococcus aureus [7] = experiment: Antibacterial activity against methicillin-resistant Staphylococcus aureus clinical isolate 6 assessed as bacterial growth inhibition after 24 hrs by CLSI protocol based broth microdilution assay; type: functional; procedure, shortened: as §1
Staphylococcus aureus [8] = experiment: Antibacterial activity against methicillin-resistant Staphylococcus aureus clinical isolate 7 assessed as bacterial growth inhibition after 24 hrs by CLSI protocol based broth microdilution assay; type: functional; procedure, shortened: as §1
Staphylococcus aureus [9] = experiment: Antibacterial activity against methicillin-resistant Staphylococcus aureus clinical isolate 8 assessed as bacterial growth inhibition after 24 hrs by CLSI protocol based broth microdilution assay; type: functional; procedure, shortened: as §1
Staphylococcus aureus [10] = experiment: Antibacterial activity against methicillin-resistant Staphylococcus aureus clinical isolate 9 assessed as bacterial growth inhibition after 24 hrs by CLSI protocol based broth microdilution assay; type: functional; procedure, shortened: as §1
Staphylococcus aureus [11] = experiment: Antibacterial activity against methicillin-resistant Staphylococcus aureus clinical isolate 10 assessed as bacterial growth inhibition after 24 hrs by CLSI protocol based broth microdilution assay; type: functional; procedure, shortened: as §1
Staphylococcus aureus [12] = experiment: Antibacterial activity against methicillin-resistant Staphylococcus aureus clinical isolate 11 assessed as bacterial growth inhibition after 24 hrs by CLSI protocol based broth microdilution assay; type: functional; procedure, shortened: as §1
Staphylococcus aureus [13] = experiment: Antibacterial activity against methicillin-resistant Staphylococcus aureus clinical isolate 12 assessed as bacterial growth inhibition after 24 hrs by CLSI protocol based broth microdilution assay; type: functional; procedure, shortened: as §1
Staphylococcus aureus [14] = experiment: Antibacterial activity against methicillin-resistant Staphylococcus aureus clinical isolate 13 assessed as bacterial growth inhibition after 24 hrs by CLSI protocol based broth microdilution assay; type: functional; procedure, shortened: as §1
Staphylococcus aureus [15] = experiment: Antibacterial activity against methicillin-resistant Staphylococcus aureus clinical isolate 14 assessed as bacterial growth inhibition after 24 hrs by CLSI protocol based broth microdilution assay; type: functional; procedure, shortened: as §1
Staphylococcus aureus [16] = experiment: Antibacterial activity against methicillin-resistant Staphylococcus aureus clinical isolate 15 assessed as bacterial growth inhibition after 24 hrs by CLSI protocol based broth microdilution assay; type: functional; procedure, shortened: as §1
Staphylococcus aureus [17] = experiment: Antibacterial activity against methicillin-resistant Staphylococcus aureus clinical isolate 16 assessed as bacterial growth inhibition after 24 hrs by CLSI protocol based broth microdilution assay; type: functional; procedure, shortened: as §1
Staphylococcus aureus [18] = experiment: Antibacterial activity against methicillin-resistant Staphylococcus aureus clinical isolate 17 assessed as bacterial growth inhibition after 24 hrs by CLSI protocol based broth microdilution assay; type: functional; procedure, shortened: as §1
Staphylococcus aureus [19] = experiment: Antibacterial activity against methicillin-resistant Staphylococcus aureus clinical isolate 18 assessed as bacterial growth inhibition after 24 hrs by CLSI protocol based broth microdilution assay; type: functional; procedure, shortened: as §1
Staphylococcus aureus [20] = experiment: Antibacterial activity against methicillin-resistant Staphylococcus aureus clinical isolate 19 assessed as bacterial growth inhibition after 24 hrs by CLSI protocol based broth microdilution assay; type: functional; procedure, shortened: as §1
Staphylococcus aureus [21] = experiment: Antibiofilm activity against methicillin-resistant Staphylococcus aureus ATCC 43300 assessed as reduction in biofilm biomass at 0.5 to 4 mg/L after 24 hrs by MTT assay; type: functional, organism-based; details: dose mg/L 0.5-4, time 24.0 hrs
Procedure, shortened: (§2)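 Biofilm growth of MRSA ATCC 43300 measured in the presence of compound in cultivation plates, with a DMSO control. Significance of control vs treated is given at p < 0.05, 0.01 and 0.001.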

Staphylococcus aureus [22] = experiment: Antibiofilm activity against methicillin-resistant Staphylococcus aureus ATCC 43300 assessed as inhibition of biofilm at 0.5 to 2 mg/L after 24 hrs by MTT assay; type: functional, organism-based; details: dose mg/L 0.5-2, time 24.0 hrs; procedure, shortened: as §2
Staphylococcus aureus [23] = experiment: Antibiofilm activity against methicillin-resistant Staphylococcus aureus ATCC 43300 assessed as reduction in biofilm biomass up to 1 mg/L after 24 hrs by scanning electronic microscopic imaging analysis; type: functional, organism-based; details: dose mg/L <=1, time 24.0 hrs
Procedure, shortened: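 Scanning electron microscopy of 24 h MRSA ATCC 43300 biofilm, untreated or grown with stepwise increasing compound concentrations.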

Staphylococcus aureus [24] = experiment: Antibiofilm activity against methicillin-resistant Staphylococcus aureus clinical isolate 2 assessed as disruption of preformed biofilm up to 2 mg/L after 24 hrs by MTT assay; type: functional, organism-based; details: dose mg/L <=2, time 24.0 hrs
Procedure, shortened: (§3)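 Biofilms of clinical MRSA isolates that form biofilm in culture were preformed for 24 h and then exposed to compound to measure disruption. Significance of control vs treated is given at p < 0.05, 0.01 and 0.001.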

Staphylococcus aureus [25] = experiment: Antibiofilm activity against methicillin-resistant Staphylococcus aureus clinical isolate 3 assessed as disruption of preformed biofilm up to 2 mg/L after 24 hrs by MTT assay; type: functional, organism-based; details: dose mg/L <=2, time 24.0 hrs; procedure, shortened: as §3
Staphylococcus aureus [26] = experiment: Antibiofilm activity against methicillin-resistant Staphylococcus aureus clinical isolate 4 assessed as disruption of preformed biofilm up to 2 mg/L after 24 hrs by MTT assay; type: functional, organism-based; details: dose mg/L <=2, time 24.0 hrs; procedure, shortened: as §3
Staphylococcus aureus [27] = experiment: Antibiofilm activity against methicillin-resistant Staphylococcus aureus clinical isolate 5 assessed as disruption of preformed biofilm up to 2 mg/L after 24 hrs by MTT assay; type: functional, organism-based; details: dose mg/L <=2, time 24.0 hrs; procedure, shortened: as §3
Staphylococcus aureus [28] = experiment: Antibiofilm activity against methicillin-resistant Staphylococcus aureus clinical isolate 6 assessed as disruption of preformed biofilm up to 2 mg/L after 24 hrs by MTT assay; type: functional, organism-based; details: dose mg/L <=2, time 24.0 hrs; procedure, shortened: as §3
Staphylococcus aureus [29] = experiment: Antibiofilm activity against methicillin-resistant Staphylococcus aureus clinical isolate 11 assessed as disruption of preformed biofilm up to 2 mg/L after 24 hrs by MTT assay; type: functional, organism-based; details: dose mg/L <=2, time 24.0 hrs; procedure, shortened: as §3
Staphylococcus aureus [30] = experiment: Antibiofilm activity against methicillin-resistant Staphylococcus aureus clinical isolate 12 assessed as disruption of preformed biofilm up to 2 mg/L after 24 hrs by MTT assay; type: functional, organism-based; details: dose mg/L <=2, time 24.0 hrs; procedure, shortened: as §3
Staphylococcus aureus [31] = experiment: Antibiofilm activity against methicillin-resistant Staphylococcus aureus clinical isolate 16 assessed as disruption of preformed biofilm up to 2 mg/L after 24 hrs by MTT assay; type: functional, organism-based; details: dose mg/L <=2, time 24.0 hrs; procedure, shortened: as §3
Staphylococcus aureus [32] = experiment: Antibiofilm activity against methicillin-resistant Staphylococcus aureus clinical isolate 17 assessed as disruption of preformed biofilm up to 2 mg/L after 24 hrs by MTT assay; type: functional, organism-based; details: dose mg/L <=2, time 24.0 hrs; procedure, shortened: as §3
Staphylococcus aureus [33] = experiment: Antibiofilm activity against methicillin-resistant Staphylococcus aureus clinical isolate 18 assessed as disruption of preformed biofilm up to 2 mg/L after 24 hrs by MTT assay; type: functional, organism-based; details: dose mg/L <=2, time 24.0 hrs; procedure, shortened: as §3
Staphylococcus aureus [34] = experiment: Inhibition of Staphylococcus aureus ATCC 6538 fabI expressed in Escherichia coli BL21 (DE3) assessed as oxidation of NADPH to NADP+ using trans-2-octenoyl CoA as substrate incubated for 2 hrs in presence of NADPH by spectrophotometric analysis
L02 = experiment: Cytotoxicity against human L02 cells assessed as reduction in cell viability at 80 mg/L after 24 hrs by MTT assay relative to control; type: cell-based; details: l02, 24 h, at 80 µg/mL
GES1 = experiment: Cytotoxicity against human GES1 cells assessed as reduction in cell viability at 80 mg/L after 24 hrs by MTT assay relative to control; type: cell-based; details: ges1, 24 h, at 80 µg/mL
Staphylococcus aureus [35] = experiment: Binding affinity to Staphylococcus aureus ATCC 6538 fabI expressed in Escherichia coli BL21 (DE3) assessed as tetramer transition of partial dimer resulting in peak shift at 1:10:10 ratio incubated for overnight in presence of NADP+ by analytical size exclusion chromatography; details: time 12.0 hrs

Oc1c(Br)cc(Cl)cc1CNc1cc(C(F)(F)F)ccc1Cl
MIC (Bacillus cereus): ≤ 2 µg/mL
MIC (Enterococcus faecium): ≤ 2 µg/mL
MIC (Staphylococcus aureus [1]): ≤ 2 µg/mL
MIC (Escherichia coli): ≥ 64 µg/mL
MIC (Pseudomonas aeruginosa): ≥ 64 µg/mL
MIC (Candida tropicalis): ≥ 64 µg/mL
MIC (Candida albicans): ≥ 64 µg/mL
MIC (Staphylococcus aureus [2]): ≤ 1 µg/mL
MIC (Staphylococcus aureus [3]): ≤ 1 µg/mL
MIC (Staphylococcus aureus [4]): ≤ 1 µg/mL
MIC (Staphylococcus aureus [5]): ≤ 1 µg/mL
MIC (Staphylococcus aureus [6]): ≤ 1 µg/mL
MIC (Staphylococcus aureus [7]): ≤ 1 µg/mL
MIC (Staphylococcus aureus [8]): ≤ 1 µg/mL
MIC (Staphylococcus aureus [9]): ≤ 1 µg/mL
MIC (Staphylococcus aureus [10]): ≤ 1 µg/mL
MIC (Staphylococcus aureus [11]): ≤ 1 µg/mL
MIC (Staphylococcus aureus [12]): ≤ 1 µg/mL
MIC (Staphylococcus aureus [13]): ≤ 1 µg/mL
MIC (Staphylococcus aureus [14]): ≤ 1 µg/mL
MIC (Staphylococcus aureus [15]): ≤ 1 µg/mL
MIC (Staphylococcus aureus [16]): ≤ 1 µg/mL
MIC (Staphylococcus aureus [17]): ≤ 1 µg/mL
MIC (Staphylococcus aureus [18]): ≤ 1 µg/mL
MIC (Staphylococcus aureus [19]): ≤ 1 µg/mL
MIC (Staphylococcus aureus [20]): ≤ 1 µg/mL
Activity (Staphylococcus aureus [21]): Active
inhibition (Staphylococcus aureus [22]): Active
inhibition (Staphylococcus aureus [23]): Active
Activity (Staphylococcus aureus [24]): Active
Activity (Staphylococcus aureus [25]): Active
Activity (Staphylococcus aureus [26]): Active
Activity (Staphylococcus aureus [27]): Active
Activity (Staphylococcus aureus [28]): Active
Activity (Staphylococcus aureus [29]): Active
Activity (Staphylococcus aureus [30]): Active
Activity (Staphylococcus aureus [31]): Active
Activity (Staphylococcus aureus [32]): Active
Activity (Staphylococcus aureus [33]): Active
inhibition (Staphylococcus aureus [34]): Active
Activity (L02): 50%
Activity (GES1): 50%
Activity (Staphylococcus aureus [35]): Active
